Bioassay records as filed in PubChem.
TAG inh: inhibitors of triacylglycerol accumulation, primary screen, cell-based, uHTS, fluorescence, H9c2; H9c2 cells, Nile Red lipid (TAG) fluorescence; cells loaded with 200 µM oleic acid; actives 0.66% (n = 230,000); inhibition, % at 12.5 µM;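 active = pattern-corrected inhibition of lipid staining of at least 50% with the nuclear-stain viability signal not falling by more than 50%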;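 also: 0% = DMSO wells and 100% = triacsin C control wells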
GSK3B inh: human GSK3beta kinase inhibitors, primary screen, biochemical, cell-free homogeneous, HTS; actives 0.038% (n = 300,000); GST-GSK3beta kinase, ADP-Glo luminescence, 60 min; active compounds read low; AID 2097, 2009; activity score (negative = inhibition), % at 10 µM;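 active = more than half of replicate wells score below -50%, meaning over 50% inhibition versus plate controls; inconclusive = some replicates but at most half score below -50%; inactive = no replicate scores below -50%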;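 also: 0% = median DMSO wells and -100% = median GW8510 positive control wells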
Target sequence (P49841 whole entry, looked up): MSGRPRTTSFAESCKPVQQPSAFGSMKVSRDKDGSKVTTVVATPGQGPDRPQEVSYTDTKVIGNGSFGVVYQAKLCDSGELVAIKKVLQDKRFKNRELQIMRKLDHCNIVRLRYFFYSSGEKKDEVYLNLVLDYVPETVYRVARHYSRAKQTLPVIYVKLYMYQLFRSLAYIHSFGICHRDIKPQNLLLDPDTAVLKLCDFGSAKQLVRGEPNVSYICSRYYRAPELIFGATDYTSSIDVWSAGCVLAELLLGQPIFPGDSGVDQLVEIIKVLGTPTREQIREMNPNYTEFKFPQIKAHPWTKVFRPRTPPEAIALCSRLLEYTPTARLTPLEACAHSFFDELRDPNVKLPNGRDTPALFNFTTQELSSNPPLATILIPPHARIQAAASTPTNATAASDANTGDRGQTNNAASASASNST
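Assay system: GST-tagged human GSK3beta kinase, cell-free; Input: 1.6 ng GSK3beta; Medium: Tris/MgCl2 kinase buffer; Timing: 60 min enzyme reaction, room temperature; Signal: ADP-Glo luminescence quantifying ADP generated by kinase; Evaluation: score relative to plate controls; Benchmarks: DMSO neutral wells and GW8510 at 20 µM as positive.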
LANA-H2A inh: blockers of LANA interaction with H2A/H2B – biochemical, FP readout, HTS, primary screen; inhibition, % (no concentration beside the values); AID 2629, 2010; cell-free LANA-H2A/H2B peptide, fluorescence polarization; actives 0.6% (n = 320,000); in the data active = inhibition mostly above about 10%, no sharp cut-off; inactive = mostly below about 6.7%
Hep lipid drop: inhibitors of hepatocyte lipid droplet formation, primary screen, imaging, high-throughput imaging, BODIPY stain; AML12 mouse hepatocytes, oleate lipid droplets; inhibition, % at 6.5 µM; actives 0.4% (n = 240,000); AID 1656, 2009;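 active = lipid droplet intensity inhibited by at least 50%, with more than 500 cells counted; inconclusive = wells with under 300 cells, treated as cytotoxic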
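Assay system: AML12 mouse liver cells | Compound dosing: One dose, 6.5 µM compound | Read-out basis: Droplet intensity reduction, % inhibition | Measured by: Fluorescence imaging, 20x objective, two fields per well | Schedule: Overnight treatment with compound plus oleate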
STK33 inh: inhibitors of purified STK33 kinase, primary screen, biochemical, ADP-Glo luminescence, homogeneous, cell-free | inhibition, % at 10 µM | Serine/threonine-protein kinase 33 (Homo sapiens), Q9BYT3 | MBP phosphorylation | actives 0.073% (n = 320,000) | AID 2661, 2010;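 active = inhibition at or above 25%, using the most active replicate where run in duplicate; inactive = inhibition below 25%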
GSK3 alpha inh: blockers of GSK3A enzyme activity – biochemical, luminescence, cell-free homogeneous, HTS, primary screen; Glycogen synthase kinase-3 alpha (Homo sapiens), P49840; GSK-3 alpha kinase, ADP-Glo luminescence, 60 min; inhibition, % at 10 µM; actives 0.1% (n = 320,000); AID 2650, 2010;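 active = more than half of replicates show inhibition above 20%; inconclusive = some but at most half of replicates above 20% inhibition; inactive = no replicate shows inhibition above 20%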;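 also: GST-tagged GSK-3 alpha with peptide substrate and 25 µM ATP; 0% = DMSO neutral wells and 100% = GW8510 positive control wells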
Numbers without * were called inactive; ? = inconclusive; · = not tested or not shown; + = active, no number; ! = not active in a repeat. Most compounds without a hit are left out; they make up all but 1.3% or so of the library.

SMILES	TAG inh	GSK3B inh	LANA-H2A inh	Hep lipid drop	STK33 inh	GSK3 alpha inh
CCOc1ccc(-c2ccc(SCC(=O)Nc3nnc(CC)s3)nn2)cc1	18.5	0.7	4.6	-14.9	-0.7	-1.6
O=C(/C=C/c1cccc([N+](=O)[O-])c1)OCC(=O)N1CCN(C(=O)c2ccco2)CC1	1.3	·	-2.1	·	-2.7	-4.5
CS(=O)(=O)c1cccc(C(=O)Oc2ccccc2)c1	20.5	2.1	37.8*	·	2.5	-3.3
O=C1C(=O)N(CCCn2ccnc2)C(c2cccc(Br)c2)/C1=C(\O)c1ccc2c(c1)OCCO2 (centres undefined)	·	3.7	-8.2	-4.7	-3.1	-2.1
CN(C)S(=O)(=O)c1ccc(Cl)c(NC(=O)COC(=O)[C@@H]2CCCN2C(=O)c2cccs2)c1	-3.7	-0.6	-2.3	-16.5	-3.0	2.8
Cc1cc2cc(CNC(=O)c3cccs3)ccc2n1C	·	1.7	78.2*	2.3	0.4	-2.1
O=C1NC(=O)/C(=C/c2ccc(O)cc2)S1	·	-11.4	-11.2	27.1	33.3*	27.7
CCN(CC)C(=O)CSc1nc2cc3c(cc2c(=O)n1CCCC(=O)NCc1ccc(OC)cc1)OCO3	1.8	-0.9	-0.3	-47.0	1.4	2.6
Cn1c(N)c(C(=O)COC(=O)c2ccc(F)cc2Cl)c(=O)n(C)c1=O	8.7	·	-6.3	·	-0.8	-1.6
C=C1C(C(=O)N2CCN(C)CC2)C1C(=O)N1CCN(C)CC1 (centres undefined)	·	0.5	-2.0	·	-1.0	-1.9
CCOc1ccc(N(CC(=O)Nc2ccccc2C)S(=O)(=O)c2c(C)noc2C)cc1	70.5*	3.3	-2.6	·	-1.1	0.0
CC(C)N(C(=O)c1ccc(Cc2cn(C)c3ccccc23)nc1)C(C)C	-8.9	·	·	·	·	·
O=C(N/C(=C\c1ccc([N+](=O)[O-])cc1)C(=O)N1CCCCC1)c1ccccc1	0.2	-1.0	12.7*	11.3	14.2	13.6
COc1ccccc1N1CCN(C2CC(=O)N(c3cccc(Cl)c3)C2=O)CC1 (centres undefined)	0.1	-4.3	21.5*	-15.7	-2.5	0.6
COCCCNc1nc(N)c([N+](=O)[O-])c(NC2CCCCC2)n1	·	-21.8	-4.7	13.9	1.9	59.6*
Cc1noc(/C=C/N(C)C)c1S(=O)(=O)N1CCC(C(=O)Nc2ccc(Cl)cc2)CC1	·	2.6	1.0	3.2	-1.9	-1.5
O=C(Nc1ncccn1)c1cc(-c2cccc(Br)c2)nc2ccccc12	·	-2.9	-4.9	5.2	-1.0	-0.4
Cc1ncc(C(O)c2ccc(N(C)C)cc2)n1Cc1ccccc1 (centres undefined)	-7.2	·	·	·	·	·
CC(C)(C)NC(=O)NC(=O)CN1CCc2ccccc21	-5.8	-1.9	-4.7	-23.6	-0.8	-2.9
C=CCSc1nnc(NC(=O)Cn2cnc3c2c(=O)n(C)c(=O)n3C)s1	2.8	1.1	77.6*	33.5	-0.5	-0.6
CCCCCCCCCCCCCCCC[n+]1cccc(C(=O)N(CC)CC)c1	58.6*!	-2.2	8.1	-38.5	-1.5	24.3
Cc1onc(-c2ccccc2)c1C(=O)Nc1nnc(C(C)(C)C)s1	·	·	10.4*	-5.7	-2.2	-2.1
O=C(Cn1cnc2c(OCc3ccccc3)ncnc21)NCCCc1ccccc1	4.7	·	1.8	·	0.2	-1.8
COCCNC(=O)NC(=O)CN1CCCc2ccccc21	·	1.1	15.8*	18.0	-0.7	2.0
O=c1[nH]c(CSc2nc3ccccc3s2)nc2ccccc12	2.5	1.8	-5.2	11.2	1.4	-0.5
SMILES	TAG inh	GSK3B inh	LANA-H2A inh	Hep lipid drop	STK33 inh	GSK3 alpha inh
COc1cc(C(CCN2CCOCC2)c2c(OC)cc(OC)c3c(C)cc(=O)oc23)cc(OC)c1OC (centres undefined)	5.6	-1.9	-1.0	-18.1	-1.2	0.4
Cc1cc2nc(-c3ccc[nH]c3=O)n(Cc3ccc(F)cc3)c2cc1C	·	0.8	4.7	15.6	-1.1	-0.1
COc1ccc(NC(=O)c2cc(F)cc(F)c2)cc1S(=O)(=O)N1CCCCC1	-5.7	·	17.8*	·	-0.3	-2.5
Cc1onc(-c2ccccc2)c1C(=O)OCC(=O)Nc1ccc(Cl)cc1	-22.8	·	2.4	·	-0.6	17.0
Cc1ccsc1CNc1ncnc2ccc(-c3c(C)noc3C)cc12	30.9	·	-1.2	·	1.8	0.9
O=C(NC(=S)Nc1ccccn1)c1ccc([N+](=O)[O-])cc1	·	3.4	·	2.5	·	·
CCn1c(COc2cccc(C)c2)nnc1SCC(=O)Nc1cccc(C(=O)O)c1	13.0	-2.8	-3.1	-0.2	0.1	-1.8
O=c1cc(-c2ccccc2Cl)oc2c([N+](=O)[O-])c(O)cc(O)c12	-0.4	-53.0*	-0.6	30.3	1.9	39.3
COc1cccc(Nc2nc(C(N)Cc3ccc(F)cc3)cs2)n1 (centres undefined)	19.9	·	·	·	·	·
Cc1cc(S(=O)(=O)N2CCN(CC(=O)NCCc3cccs3)CC2)ccc1Br	-14.9	·	+	·	-0.2	0.3
CCCOc1ccc(C(=O)ON=C2CCN(C)CC2)cc1	·	2.5	31.3*	16.9	0.0	-1.2
Cc1ccc(CC(CC(=O)Nc2cccc(C(F)(F)F)c2)C(=O)O)cc1 (centres undefined)	-6.8	1.4	6.3	0.0	0.1	-6.1
CC(C)C(c1nnnn1C1CCCCC1)N1CCOCC1 (centres undefined)	-3.4	1.9	18.9*	·	1.2	-0.9
O=C(CN1CCN(c2ccc(F)cc2)CC1)c1cccs1	-11.8	0.9	-0.4	2.8	-1.0	0.3
Nc1nc(NCC2CCCO2)nc(NCC2CCCO2)c1[N+](=O)[O-] (centres undefined)	·	0.1	-3.9	39.4	0.2	52.2*
O=C1c2ccc3c4c(ccc(c24)C(=O)N1c1cccc(O)c1)C(=O)N(c1cccc(O)c1)C3=O	67.9*	4.3	-2.7	-13.5	1.1	1.2
c1ccc(C2=NN(c3ccccc3)CC2)cc1	-5.8	2.1	-0.3	-6.6	-1.1	-2.0
c1ccc(-c2nc(-c3cccnc3)n[nH]2)cc1	·	-0.2	-1.4	-0.6	2.3	5.6
CCOC(=O)CCCCC(=O)c1[nH]c(=O)[nH]c1C[n+]1ccccc1	·	-3.9	17.4*	12.9	0.1	2.7
